In ChEMBL document CHEMBL1122504, “Heterocyclic Quinones. 4. A new highly cytotoxic drug: 6,7-bis(1-aziridinyl)-5,8-quinazolinedione” (1983):
Where “and” joins values, the source holds several entries; their conditions need not be identical. Equal entries are not always repeated.

tested on: L1210; assay: Concentration that decreases the growth rate of the L1210 cells by 50% after 48 hr of culture; type: functional; settings: Mus musculus, L1210, 48 h; read-out: ID50 (the source's name)
Outline: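 L1210 leukemia cells cultured with increasing drug concentrations for 48 h at 37 °C under 5% CO2. Percentage inhibition of control growth was fitted by least-squares linear regression against log dose, and the concentration lowering control growth by 50% was estimated from the regression equation.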

SMILES	IC50
O=C1C(N2CCCCC2)=CC(=O)c2ncncc21	0.359 µg/mL and 1.48 µM
COC1=C(N)C(=O)c2ncncc2C1=O	0.215 µg/mL and 1.05 µM
COC1=C(Br)C(=O)c2ncncc2C1=O	0.889 µg/mL and 3.31 µM
COC1=CC(=O)c2ncncc2C1=O	0.593 µg/mL and 3.12 µM
